# PAFAH1B2 inh: PAFAH1B2 enzyme inhibitors, primary screen, biochemical, fluorescence polarization, human; recombinant PAFAH1B2, FP-rhodamine activity probe; inhibition, % at 3.39 µM; 340,000 tested, 1.2% active;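 active = inhibition above the mean of all tested compounds plus 3 SD, cut at about 24% in these data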;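 also: 0% = enzyme with DMSO and 100% = wells lacking PAFAH1B2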
# UCH37 DUB inh: inhibitors of human UCH37 deubiquitinase, primary screen, biochemical, Ub-AMC cleavage, fluorescence. Ubiquitin carboxyl-terminal hydrolase isozyme L5 (Homo sapiens), Q9Y5K5. inhibition, % (test concentration not listed). 330,000 tested, 0.33% active. purified proteasome/UCH37. AID 588478, 2011;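 active = mean inhibition over replicate wells above about 20%, limit read from the data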;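 also: 0% = compound-free wells with enzyme and 100% = wells lacking proteasome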
# Target sequence (Q9Y5K5 whole entry, looked up): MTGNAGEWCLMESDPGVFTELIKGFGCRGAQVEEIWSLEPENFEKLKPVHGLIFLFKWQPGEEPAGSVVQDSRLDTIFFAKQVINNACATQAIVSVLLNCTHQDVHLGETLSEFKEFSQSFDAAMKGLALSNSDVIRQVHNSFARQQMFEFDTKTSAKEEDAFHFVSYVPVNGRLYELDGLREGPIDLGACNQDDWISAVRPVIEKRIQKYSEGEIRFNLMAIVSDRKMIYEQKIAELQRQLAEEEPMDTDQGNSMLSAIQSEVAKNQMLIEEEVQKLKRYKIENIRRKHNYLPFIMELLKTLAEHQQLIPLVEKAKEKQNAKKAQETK
#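 assay system = human UCH37 enzyme supplied as purified proteasome complex | amount = proteasome at 0.15 nM in the dispensed enzyme solution | schedule = 30 min compound-proteasome preincubation then 25 min substrate reaction, room temperature | measured by = fluorescence, ex 355 nm, em 460 nm | benchmarks = no-proteasome wells (full inhibition) and compound-free wells (no inhibition)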
# NR3A LBD binder: binders of NR3A ligand-binding domain, primary screen, biophysical, differential scanning fluorimetry, uHTS | Glutamate receptor ionotropic, NMDA 3A (GRIN3A) ligand-binding domain | NR3A LBD differential scanning fluorimetry, Tm shift; 0% = protein alone, 100% = glycine-bound protein | Tm shift relative to glycine control, % at 25 µM | 340,000 tested, 2.5% active | AID 1259313, 2017;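 active = melting temperature shift of at least 10% of the positive control shift, at one fixed dose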
# PAFAH2 inh: PAFAH2 enzyme inhibitors, primary screen, biochemical, fluorescence polarization, human | 340,000 tested, 0.99% active | Platelet-activating factor acetylhydrolase 2, cytoplasmic (Homo sapiens), Q99487 | inhibition, % at 3.39 µM | AID 492956, 2010 | recombinant PAFAH2, FP-rhodamine activity probe;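 active = inhibition above the mean over all tested compounds plus 3 SD, cut at about 30% in these data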;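 also: inhibitors block probe labeling of enzyme so polarization drops; 0% = enzyme with DMSO and 100% = wells lacking PAFAH2 protein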
# pPAFAH inh: pPAFAH enzyme inhibitors, primary screen, biochemical, fluorescence polarization, human. inhibition, % at 3.39 µM. AID 463082, 2010. Platelet-activating factor acetylhydrolase (Homo sapiens), Q13093. recombinant pPAFAH, FP-rhodamine probe fluorescence polarization. 330,000 tested, 1.5% active;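 active = inhibition above the mean inhibition across the screen plus 3 SD, cut at about 25% in these data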;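 also: inhibitors block binding of the rhodamine activity-based probe so polarization drops; 0% = enzyme with DMSO and 100% = wells lacking pPAFAH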
# PAFAH1B3 inh: PAFAH1B3 enzyme inhibitors, primary screen, biochemical, fluorescence polarization, human; Platelet-activating factor acetylhydrolase IB subunit alpha1 (Homo sapiens), Q15102; recombinant PAFAH1B3, FP-rhodamine probe; inhibition, % at 3.39 µM; 340,000 tested, 0.28% active;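 active = inhibition above the screen-wide average of all tested compounds plus 3 SD, cut at about 25% in these data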;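 also: 0% = enzyme with DMSO only and 100% = wells lacking PAFAH1B3 protein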
# PAFAH2 confirm: PAFAH2 enzyme inhibitors, confirmation, biochemical, fluorescence polarization, human. inhibition, % at 3.39 µM. 2,300 tested, 65% active. recombinant PAFAH2, FP-rhodamine activity probe. shares compounds with PAFAH2 inh;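 active = mean inhibition over three repeats above a set limit taken from the earlier primary screen, cut at about 30% in these data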;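 also: inhibitor blocks binding of rhodamine activity probe so polarization falls; 0% = enzyme with DMSO and 100% = wells lacking PAFAH2 protein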
# Numbers without * were called inactive; / = no result given. A selection: hits, their analogues and other compounds. The true share with any hit is near 4.8%.
SMILES,PAFAH1B2 inh,UCH37 DUB inh,NR3A LBD binder,PAFAH2 inh,pPAFAH inh,PAFAH1B3 inh,PAFAH2 confirm
Cc1cc(NC(=O)COC(=O)c2ccc(C)c(C)c2)no1,-1,5,2,52*,4,4,34*
COC(=O)c1ccccc1NC(=O)CN1C(=O)NC2(CCCCCCC2)C1=O,3,5,-1,85*,-4,0,6
C=C(C)CNC(=S)NN=CC1=CCC2CC1C2(C)C (centres undefined),/,4,/,/,/,/,/
Cc1ccc(NC(=O)CSc2nn(-c3ccc(Cl)cc3)c(=S)s2)cc1S(=O)(=O)N(C)C,-7,3,4,-54,-19,-36,/
O=C(O)CN1C(=O)/C(=C\c2ccccc2OCc2ccc(F)cc2)SC1=S,16,9,4,39*,14,2,35*
COc1cccc(NC(=O)COC(=O)c2ccc3c(c2)OCO3)c1,2,-2,2,83*,/,-1,73*
COc1cc(C(=O)OCn2nnc3ccccc3c2=O)cc(OC)c1OC,5,1,2,-11,-6,1,/
COc1ccc(-c2nc3ccccc3c(=O)o2)cc1OC,-1,-141,1,41*,-5,5,34*
CCOc1c2ccc(C(=O)NCCc3ccc(C)cc3)cc2nn1CC,6,-48,1,-6,11,2,/
CN(C(=O)COC(=O)c1ccc2c(c1)NC(=O)CS2)C1CCS(=O)(=O)C1 (centres undefined),-2,1,-2,-9,2,-3,/
CC(C)n1c(N=Cc2ccccc2O)nc2ccccc21,/,0,/,/,/,/,/
O=C1NC(=O)/C(=C/c2cccc3ccccc23)S1,8,8,-14,-2,-15,18,/
Cc1ccc(S(=O)(=O)N2CCOCC2)cc1NC(=O)COC(=O)c1ccc2c(c1)OCO2,-1,2,-1,64*,1,-4,52*
Cc1ccn(C(=O)c2ccc(NC(=O)C3CC3)cc2)n1,-1,6,-2,63*,0,3,53*
CC(=O)Nc1ccc(C(=O)OCC(=O)NC(=O)NC(C)(C)C)cc1,1,0,0,41*,3,7,31*
COCc1cc(C)nc(OCC(=O)NN=Cc2ccc(O)cc2O)c1C#N,/,8,/,/,/,/,/
Cc1ccc(C(=O)O/N=C/c2ccc3c(c2)OCO3)cc1,-2,/,0,48*,12,-1,51*
O=C(COC(=O)c1ccccc1C(=O)c1ccc(Cl)c([N+](=O)[O-])c1)NC1CCCCCC1,5,2,-11,62*,9,2,47*
O=C(COC(=O)/C=C/c1ccccc1Cl)NC1CCCCCC1,-1,4,-2,72*,21,6,75*
CC(C)C=NNC(=O)c1cccc(N2CCCC2=O)c1,/,3,/,/,/,/,/
COc1ccc(C=NNC(=O)c2ccccc2Br)cc1COc1ccccc1,/,0,/,/,/,/,/
Cc1ccc(NC(=O)COC(=O)c2ccc(C)c(S(=O)(=O)N3CCOCC3)c2)cc1,5,-1,1,71*,/,8,71*
O=C(O)/C(=C\c1ccccc1OC(F)F)c1ccc(-c2ccccc2)cc1,-4,-10,-2,49*,13,3,40*
COc1cc(C=NNC(=O)c2cn(-c3cccc(C)n3)cn2)ccc1O,/,4,/,/,/,/,/
N/C(=N\OC(=O)c1ccccc1)c1ccncc1,3,5,1,0,3,0,/
Cc1ccc(S(=O)(=O)Nc2ccccc2C=Nc2nc3ccccc3n2C(C)C)cc1,/,4,/,/,/,/,/
O=C(COC(=O)c1cccc(S(=O)(=O)N2CCCC2)c1)Nc1ccccc1Cl,-1,3,0,29,/,3,/
N#C/C(=C\c1ccc(C#N)cc1)C(=O)c1ccccc1,6,/,6,-8,/,7,/
O=[N+]([O-])c1cc(Cl)cc(/C=N/Nc2nc3ccccc3s2)c1O,5,/,20*,65*,13,18,46*
CC(C=NNC(=O)c1nnn(-c2nonc2N)c1CN1CCCCC1)c1ccccc1 (centres undefined),/,6,/,/,/,/,/

# Screening results as filed in PubChem BioAssay.
